Measurements reported in ChEMBL document CHEMBL4308847, “Discovery, Structure-Activity Relationship, and Biological Characterization of a Novel Series of 6-((1 H-Pyrazolo[4,3- b]pyridin-3-yl)amino)-benzo[ d]isothiazole-3-carboxamides as Positive Allosteric Modulators of the Metabotropic Glutamate Receptor 4 (mGlu4)” (J Med Chem, 2018).
The source made the active and inactive calls. The rule behind the calls is not given here.

Key:
[1] = molecular target: T1, Metabotropic glutamate receptor 4 (Homo sapiens, UniProt Q14833); assay: (§1) Positive allosteric modulation of human mGlu4 receptor expressed in CHO cells co-expressing Gqi5 assessed as increase in glutamate-induced calcium mobilization preincubated for 142 secs followed by EC20 glutamate addition and subsequent EC80 glutamate addition after 147 secs by Fluo-4-AM dye based fluorescence assay; format: functional, cell-based
T1 sequence (Q14833 whole entry): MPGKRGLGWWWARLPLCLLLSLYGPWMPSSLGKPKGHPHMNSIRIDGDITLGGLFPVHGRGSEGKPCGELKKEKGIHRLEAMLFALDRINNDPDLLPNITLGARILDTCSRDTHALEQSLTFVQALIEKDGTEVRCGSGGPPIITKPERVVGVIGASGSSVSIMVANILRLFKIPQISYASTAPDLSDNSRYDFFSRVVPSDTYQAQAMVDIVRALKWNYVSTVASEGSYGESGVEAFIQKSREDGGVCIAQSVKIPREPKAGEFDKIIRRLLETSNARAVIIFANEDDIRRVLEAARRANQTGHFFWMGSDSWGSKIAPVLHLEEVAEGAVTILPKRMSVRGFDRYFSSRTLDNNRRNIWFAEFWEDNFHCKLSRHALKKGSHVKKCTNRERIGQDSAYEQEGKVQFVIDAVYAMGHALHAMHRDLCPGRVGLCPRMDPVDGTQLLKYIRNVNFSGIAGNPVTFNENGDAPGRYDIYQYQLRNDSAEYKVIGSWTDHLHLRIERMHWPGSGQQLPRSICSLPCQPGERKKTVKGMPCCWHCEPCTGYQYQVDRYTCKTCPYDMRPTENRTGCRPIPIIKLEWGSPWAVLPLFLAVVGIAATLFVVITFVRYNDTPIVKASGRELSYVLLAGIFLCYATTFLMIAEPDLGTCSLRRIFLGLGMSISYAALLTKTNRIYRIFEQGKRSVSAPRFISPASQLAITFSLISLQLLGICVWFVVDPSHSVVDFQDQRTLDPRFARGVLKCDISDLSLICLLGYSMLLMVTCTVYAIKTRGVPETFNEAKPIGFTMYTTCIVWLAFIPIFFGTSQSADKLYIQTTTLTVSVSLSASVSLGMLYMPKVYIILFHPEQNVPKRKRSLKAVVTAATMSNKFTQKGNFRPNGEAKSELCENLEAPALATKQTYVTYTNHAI
In short: (§2)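 CHO cells expressing human mGlu4 and Gqi5, plated at 30,000 cells/well and grown overnight at 37 °C, 5% CO2. Cells were loaded with 1 μM Fluo-4 AM for 45 min at 37 °C in HBSS/20 mM HEPES/2.5 mM probenecid. Compounds were run as 10-point, 1:3 dilution series. After 142 s, EC20 glutamate was added; 147 s later, EC80 glutamate. Fluorescence was normalized to the maximal glutamate response. EC50 and %Glu Max were fitted by four-parameter logistic, with maximum normalized to PHCCC.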

[2] = molecular target: T1, Metabotropic glutamate receptor 4; assay: as §1, with “measured” for “subsequent EC80 glutamate addition”, “assay relative to control” for “assay”; format: functional, cell-based; in short: as §2
[3] = Intrinsic clearance in rat liver microsomes at 1 uM preincubated for 5 mins followed by NADPH addition measured up to 45 mins by LC-MS/MS analysis; format: ADME, Microsome; settings: read-out: CLH
In short: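 Intrinsic and predicted hepatic clearance derived from liver microsome incubations.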

[4] = molecular target: T2, Cytochrome P450 1A2 (Homo sapiens, UniProt P05177); assay: Inhibition of CYP1A2 in human liver microsomes using phenacetin as substrate preincubated for 15 mins followed by substrate addition and measured after 8 mins by LC-MS/MS analysis; format: ADME
T2 sequence (P05177 whole entry): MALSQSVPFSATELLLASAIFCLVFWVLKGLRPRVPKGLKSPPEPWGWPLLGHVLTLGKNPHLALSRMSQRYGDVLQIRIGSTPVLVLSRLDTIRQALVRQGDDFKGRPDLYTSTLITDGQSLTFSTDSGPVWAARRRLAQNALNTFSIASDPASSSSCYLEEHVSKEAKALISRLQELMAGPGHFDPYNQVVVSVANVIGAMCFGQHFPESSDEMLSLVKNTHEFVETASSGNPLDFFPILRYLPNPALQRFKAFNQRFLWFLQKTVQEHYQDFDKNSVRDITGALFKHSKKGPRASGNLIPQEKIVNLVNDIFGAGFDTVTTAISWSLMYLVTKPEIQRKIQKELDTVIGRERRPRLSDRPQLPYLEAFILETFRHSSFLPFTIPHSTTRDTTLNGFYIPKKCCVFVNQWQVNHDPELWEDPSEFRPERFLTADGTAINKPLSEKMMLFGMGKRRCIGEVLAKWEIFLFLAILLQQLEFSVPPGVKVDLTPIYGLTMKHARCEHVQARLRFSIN
In short: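 IC50 for CYP1A2 inhibition determined in human liver microsomes using specific probe substrate-metabolite pairs.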

[5] = Clearance in rat administered as iv cassette dose; format: ADME, organism-based; settings: in vivo
In short: (§3)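 IV cassette in male Sprague-Dawley rats (~300 g, n = 1 per experiment), cannulated in carotid artery and jugular vein and acclimated about one week. Plasma clearance, Vss, t1/2 and MRT were derived.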

[6] = MRT in rat administered as iv cassette dose; format: ADME, organism-based; settings: in vivo; in short: as §3
[7] = Half life in rat administered as iv cassette dose; format: ADME, organism-based; settings: in vivo; in short: as §3
[8] = Plasma concentration in rat administered as iv cassette dose; format: ADME, organism-based; settings: in vivo
In short: (§4)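 Cassette dosing in male Sprague-Dawley rats (~300 g, n = 1 per experiment), with carotid artery and jugular vein catheters. Animals acclimated about one week with food and water ad libitum. Plasma (ng/mL) and brain (ng/g) levels were measured and Kp calculated.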

[9] = Brain to plasma partition coefficient, Kp of the compound in rat administered as iv cassette dose; format: ADME, organism-based; settings: brain and plasma, read-out: Kp; in short: as §4
[10] = Plasma concentration in Sprague-Dawley rat model of haloperidol-induced catalepsy at 10 mg/kg, po; format: ADME, organism-based; settings: in vivo
In short: (§5)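 Male Sprague-Dawley rats given haloperidol 0.75 mg/kg i.p., then returned to cages for 60 min. Compound 10 mg/kg was dosed orally 30 min before catalepsy testing. Plasma, brain and CSF were then assayed, and free levels reported.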

[11] = molecular target: Cytochrome P450 3A4 (Homo sapiens, UniProt P08684); assay: Inhibition of CYP3A4 in human liver microsomes using midazolam as substrate preincubated for 15 mins followed by substrate addition and measured after 8 mins by LC-MS/MS analysis; format: ADME
Cytochrome P450 3A4, sequence (P08684 whole entry): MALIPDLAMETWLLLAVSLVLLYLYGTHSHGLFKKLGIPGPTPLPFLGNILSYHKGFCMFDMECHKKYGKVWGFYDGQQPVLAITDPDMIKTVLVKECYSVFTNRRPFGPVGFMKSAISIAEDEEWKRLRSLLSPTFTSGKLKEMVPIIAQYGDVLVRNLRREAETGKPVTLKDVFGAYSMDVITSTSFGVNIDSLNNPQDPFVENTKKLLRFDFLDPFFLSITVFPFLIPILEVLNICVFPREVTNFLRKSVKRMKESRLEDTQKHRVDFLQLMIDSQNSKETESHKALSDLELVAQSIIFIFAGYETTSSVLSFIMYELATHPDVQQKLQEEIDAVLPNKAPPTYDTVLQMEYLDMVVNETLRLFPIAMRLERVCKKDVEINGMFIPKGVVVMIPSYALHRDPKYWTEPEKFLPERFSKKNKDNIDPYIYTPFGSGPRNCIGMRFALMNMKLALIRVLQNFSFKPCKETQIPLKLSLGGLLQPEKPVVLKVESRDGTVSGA

[12] = molecular target: Cytochrome P450 2D6 (Homo sapiens, UniProt P10635); assay: Inhibition of CYP2D6 in human liver microsomes using dextromethorphan as substrate preincubated for 15 mins followed by substrate addition and measured after 8 mins by LC-MS/MS analysis; format: ADME
Cytochrome P450 2D6, sequence (P10635 whole entry): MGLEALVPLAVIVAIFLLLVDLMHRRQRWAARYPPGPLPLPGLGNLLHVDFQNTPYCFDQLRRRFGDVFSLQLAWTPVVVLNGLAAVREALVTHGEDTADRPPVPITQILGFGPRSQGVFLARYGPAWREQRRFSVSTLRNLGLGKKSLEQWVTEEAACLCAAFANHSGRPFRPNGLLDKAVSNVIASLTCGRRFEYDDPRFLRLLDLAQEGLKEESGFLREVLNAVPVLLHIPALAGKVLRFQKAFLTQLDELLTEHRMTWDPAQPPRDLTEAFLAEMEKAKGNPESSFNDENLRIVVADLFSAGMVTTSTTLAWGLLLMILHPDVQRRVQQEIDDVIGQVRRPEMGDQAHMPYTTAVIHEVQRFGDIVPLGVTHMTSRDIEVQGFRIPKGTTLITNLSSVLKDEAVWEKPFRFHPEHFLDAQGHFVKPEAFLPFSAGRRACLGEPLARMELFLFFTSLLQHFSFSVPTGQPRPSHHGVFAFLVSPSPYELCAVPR

[13] = system: P-gp; assay: Efflux ratio of permeability in MDCK cells harboring P-gp; format: ADME, cell-based, Canis lupus familiaris; settings: dog, MDCK-MDR1
[14] = Brain to plasma partition coefficient, Kp of the compound in Sprague-Dawley rat model of haloperidol-induced catalepsy at 10 mg/kg, po; format: ADME, organism-based; settings: brain and plasma; in short: as §5
[15] = molecular target: Metabotropic glutamate receptor 1 (Homo sapiens) (UniProt Q13255); assay: Allosteric modulation of human mGlu1 receptor assessed as change in glutamate-induced calcium mobilization at 10 uM preincubated for 2.5 mins followed by glutamate addition by Fluo-4-AM dye based fluorescence assay; format: functional
Metabotropic glutamate receptor 1 (Homo sapiens), sequence (Q13255 19-1194 limits assumed): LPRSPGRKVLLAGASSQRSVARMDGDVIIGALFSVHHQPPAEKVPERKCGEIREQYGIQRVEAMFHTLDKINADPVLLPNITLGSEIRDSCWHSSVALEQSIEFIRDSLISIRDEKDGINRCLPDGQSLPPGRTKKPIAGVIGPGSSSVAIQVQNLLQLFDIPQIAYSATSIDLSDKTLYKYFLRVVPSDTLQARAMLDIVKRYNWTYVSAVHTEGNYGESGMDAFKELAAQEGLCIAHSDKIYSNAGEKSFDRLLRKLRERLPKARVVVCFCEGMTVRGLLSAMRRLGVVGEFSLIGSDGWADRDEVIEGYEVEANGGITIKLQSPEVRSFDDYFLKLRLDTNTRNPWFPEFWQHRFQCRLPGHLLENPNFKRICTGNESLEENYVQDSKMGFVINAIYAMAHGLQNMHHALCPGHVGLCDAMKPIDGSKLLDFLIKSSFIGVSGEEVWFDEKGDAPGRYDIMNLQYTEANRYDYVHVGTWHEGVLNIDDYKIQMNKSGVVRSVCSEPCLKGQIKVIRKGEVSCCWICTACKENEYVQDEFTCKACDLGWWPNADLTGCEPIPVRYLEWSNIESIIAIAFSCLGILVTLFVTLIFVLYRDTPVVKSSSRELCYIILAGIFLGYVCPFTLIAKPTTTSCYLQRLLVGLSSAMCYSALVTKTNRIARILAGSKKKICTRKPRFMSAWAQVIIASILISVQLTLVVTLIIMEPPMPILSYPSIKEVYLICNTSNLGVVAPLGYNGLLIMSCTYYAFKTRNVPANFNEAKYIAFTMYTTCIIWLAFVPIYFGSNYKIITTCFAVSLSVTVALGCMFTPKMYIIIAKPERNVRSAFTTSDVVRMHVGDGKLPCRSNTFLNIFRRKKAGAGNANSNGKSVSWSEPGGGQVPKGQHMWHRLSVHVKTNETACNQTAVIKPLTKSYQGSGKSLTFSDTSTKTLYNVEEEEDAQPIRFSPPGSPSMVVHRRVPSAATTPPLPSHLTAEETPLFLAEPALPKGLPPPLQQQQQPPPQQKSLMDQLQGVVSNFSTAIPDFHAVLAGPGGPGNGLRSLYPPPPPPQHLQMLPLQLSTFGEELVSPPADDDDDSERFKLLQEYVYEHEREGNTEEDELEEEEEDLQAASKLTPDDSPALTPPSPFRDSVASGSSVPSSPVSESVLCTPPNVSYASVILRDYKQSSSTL
In short: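 Human mGlu1 and rat mGlu5 tested by calcium mobilization with a double addition. 10 μM compound was added, then 2.5 min later a full glutamate concentration range. A left shift of more than 2-fold was scored as potentiation. A right shift of more than 2-fold, or a depression of the maximum response by at least 75%, was scored as antagonism.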

## O=C(NC1CC(F)(F)C1)c1nsc2cc(Nc3n[nH]c4cccnc34)ccc12
[1]
  EC50: 0.0501 µM
[2]
  %max: 50.5%
[3]
  CLint scaled at 1 µM: 34.2 mL/min/kg
[4]
  IC50: > 30 µM
[5]
  clearance: 3.1 mL/min/kg
[6]
  MRT: 8.5 h
[7]
  half-life: 7.42 h
[8]
  Cp: 284 ng/mL
[9]
  Kp: 0.4
[10]
  concentration: 1120 nM
[11]
  IC50: > 30 µM
[12]
  IC50: > 30 µM
[13]
  efflux ratio: 1.9
[14]
  Kp: 0.23
[15]
  Activity: inactive
